Assay results published in ChEMBL document CHEMBL3994599, “Pallidopenillines: Polyketides from the Alga-Derived Fungus Penicillium thomii Maire KMM 4675” (J Nat Prod, 2016).
Active and inactive are the calls of the source. The calls are words filed in the database; no cut-off is given here.

Legend:
MEL28 = test: Cytotoxicity against human MEL28 cells assessed as reduction in cell viability up to 100 uM after 24 to 72 hrs by MTT assay; assay type: functional, cell-based
HCT-116 = test: Cytotoxicity against human HCT116 cells assessed as reduction in cell viability up to 100 uM after 24 to 72 hrs by MTT assay; assay type: functional, cell-based
RAW264.7 = test: Inhibition of ROS generation in mouse RAW264.7 cells at 10 uM after 24 hrs by H2DCF-DA staining based fluorescence assay relative to control; assay type: functional; details: RAW264.7, 24 h
Method in brief: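 RAW 264.7 murine macrophages were stimulated with lipopolysaccharide (LPS), and compounds were tested at 10 μM. ROS levels were expressed as percent change relative to control cells treated with LPS alone. Significance was reported as p values.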

CWR22R [1] = test: Cytotoxicity against human 22Rv1 cells assessed as inhibition of colony formation at 1 uM relative to control; assay type: functional
Method in brief: (§1)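 Soft agar method: 22Rv1 human prostate cancer cells were grown in soft agar with compound. Colony formation and growth were compared with untreated control.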

CWR22R [2] = test: Cytotoxicity against human 22Rv1 cells assessed as reduction in cell viability up to 72 hrs by MTT assay; assay type: functional, cell-based; details: 22Rv1, 72 h
CWR22R [3] = test: Cytotoxicity against human 22Rv1 cells assessed as inhibition of colony formation at 2 uM relative to control; assay type: functional; method in brief: as §1

SMILES	Activity (MEL28)	Activity (HCT-116)	inhibition at 10 µM (RAW264.7) [%]	inhibition at 1 µM (CWR22R [1]) [%]	IC50 (CWR22R [2]) [µM]	inhibition at 2 µM (CWR22R [3]) [%]
CC(=O)OCCC(=O)[C@@H]1[C@H]2CC[C@H](CO)C[C@@H]2C=C[C@@]1(C)O	inactive	inactive	27			
CC(=O)OCCC(=O)[C@@H]1[C@H]2CC[C@H](COC(C)=O)C[C@@H]2C=C[C@@]1(C)O	inactive	inactive				
CC(=O)OCCC(=O)[C@@H]1[C@H]2CC[C@H](C)[C@@H](O)[C@@H]2[C@H](Cl)[C@@H](O)[C@@]1(C)O			37			
C[C@H]1CC[C@H]2[C@@H](C=C[C@@](C)(O)[C@@H]2C(=O)CCO)[C@@H]1O	inactive	inactive				
CC(=O)OCCC(=O)[C@H]1C(C)=C[C@@H](O)[C@H]2[C@H](O)[C@@H](C)CC[C@H]12			36	40	9.8	
CC(=O)OCCC(=O)[C@@H]1[C@H]2CC[C@H](C)[C@@H](O)[C@@H]2C=C[C@@]1(C)O	inactive	inactive				40
CC(=O)OC[C@H]1CC[C@@H]2[C@@H](C(=O)CCO)[C@](C)(O)C=C[C@H]2C1	inactive	inactive				
